According to ChEMBL document CHEMBL3994608, “Design, synthesis and antimicrobial activities of thiouracil derivatives containing triazolo-thiadiazole as SecA inhibitors” (Eur J Med Chem, 2017):
≈ marks a conversion by molar mass, not a printed value. Blank lines part the entries; values can stand above or below the molecule they belong to.

Legend:
[1] = system: Staphylococcus aureus; assay: Antibacterial activity against Staphylococcus aureus at 25 ug/ml after overnight incubation by plate colony counting method relative to control; type: functional
Outline: (§1)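 Plate colony counting on nutrient agar. Suspensions made from fresh colonies on NA slants grown 24 h, then serially diluted tenfold in sterile water. Duplicate aliquots of the 10^-5 and 10^-6 dilutions spread on NA plates containing test compound at 25 µg/mL; control plates NA only. Incubated overnight at 35 °C, colonies counted, inhibition given as percentage.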

[2] = system: Bacillus amyloliquefaciens; assay: Antibacterial activity against Bacillus amyloliquefaciens at 25 ug/ml after overnight incubation by plate colony counting method relative to control; type: functional; outline: as §1
[3] = system: Bacillus subtilis; assay: Antibacterial activity against Bacillus subtilis at 25 ug/ml after overnight incubation by plate colony counting method relative to control; type: functional; outline: as §1
[4] = system: Escherichia coli; assay: Inhibition of Escherichia coli BL21.19 SecA at 20 ug/ml after 30 mins by malachite green dye-based assay relative to control
Outline: (§2)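 SecA ATPase from E. coli BL21.19. Reaction contains Tris-HCl buffer (pH 7.6, with KCl, NH4Cl, DTT, Mg(OAc)2), […], […] and sample, diluted with distilled water; water as blank. Incubated 37 °C for 30 min. Malachite green/ammonium molybdate/Triton X-100 colour reagent added, then 34% citrate after 1 min. Absorbance read at 660 nm and inhibition calculated from it.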

[5] = Inhibition of Escherichia coli BL21.19 SecA after 30 mins by malachite green dye-based assay; outline: as §2
[6] = system: Escherichia coli; assay: Inhibition of Escherichia coli BL21.19 SecA at 10 ug/ml after 30 mins by malachite green dye-based assay relative to control; outline: as §2

Structure (SMILES): N#Cc1c(-c2ccccc2Cl)nc(SCc2ccc(-c3nn4c(-c5ccccc5)nnc4s3)cc2)[nH]c1=O
- inhibition at 25 µg/mL [1]: 46%
- inhibition at 25 µg/mL [2]: 66%
- inhibition at 25 µg/mL [3]: 55%

- inhibition [4]: 72%
- IC50 [5]: 9.7 µg/mL (≈ 16.5 µM)
- inhibition [6]: 51%
Structure (SMILES): N#Cc1c(-c2ccc(Cl)cc2Cl)nc(SCc2ccc(-c3nn4c(-c5ccccc5)nnc4s3)cc2)[nH]c1=O
- inhibition at 25 µg/mL [1]: 88%
- inhibition at 25 µg/mL [2]: 82%
- inhibition at 25 µg/mL [3]: 90%

Structure (SMILES): N#Cc1c(-c2c(Cl)cccc2Cl)nc(SCc2ccc(-c3nn4c(-c5ccccc5)nnc4s3)cc2)[nH]c1=O
- inhibition at 25 µg/mL [1]: 56%
- inhibition at 25 µg/mL [2]: 60%
- inhibition at 25 µg/mL [3]: 49%

Structure (SMILES): N#Cc1c(-c2ccc(Cl)cc2Cl)nc(SCc2ccc(-c3nn4c(-c5c(Cl)cccc5Cl)nnc4s3)cc2)[nH]c1=O
- inhibition at 25 µg/mL [1]: 81%
- inhibition at 25 µg/mL [2]: 78%
- inhibition at 25 µg/mL [3]: 86%

- IC50 [5]: Nd(Insoluble)
Structure (SMILES): N#Cc1c(-c2ccc(Cl)cc2Cl)nc(SCc2ccc(-c3nn4c(-c5ccccc5Cl)nnc4s3)cc2)[nH]c1=O
- inhibition at 25 µg/mL [1]: 85%
- inhibition at 25 µg/mL [2]: 80%
- inhibition at 25 µg/mL [3]: 92%

Structure (SMILES): N#Cc1c(-c2ccc(-c3ccccc3)cc2)nc(SCc2ccc(-c3nn4c(-c5ccccc5)nnc4s3)cc2)[nH]c1=O
- inhibition at 25 µg/mL [1]: 68%
- inhibition at 25 µg/mL [2]: 58%
- inhibition at 25 µg/mL [3]: 57%

Structure (SMILES): N#Cc1c(-c2c(Cl)cccc2Cl)nc(SCc2ccc(-c3nn4c(-c5c(Cl)cccc5Cl)nnc4s3)cc2)[nH]c1=O
- inhibition at 25 µg/mL [1]: 82%
- inhibition at 25 µg/mL [2]: 86%
- inhibition at 25 µg/mL [3]: 84%

Structure (SMILES): N#Cc1c(-c2ccccc2)nc(SCc2ccc(-c3nn4c(-c5ccccc5)nnc4s3)cc2)[nH]c1=O
- inhibition at 25 µg/mL [1]: 44%
- inhibition at 25 µg/mL [2]: 57%
- inhibition at 25 µg/mL [3]: 48%

Structure (SMILES): N#Cc1c(-c2c(Cl)cccc2Cl)nc(SCc2ccc(-c3nn4c(-c5ccccc5Cl)nnc4s3)cc2)[nH]c1=O
- inhibition at 25 µg/mL [1]: 56%
- inhibition at 25 µg/mL [2]: 78%
- inhibition at 25 µg/mL [3]: 63%

Structure (SMILES): N#Cc1c(-c2ccc(-c3ccccc3)cc2)nc(SCc2ccc(-c3nn4c(-c5c(Cl)cccc5Cl)nnc4s3)cc2)[nH]c1=O
- inhibition at 25 µg/mL [1]: 84%
- inhibition at 25 µg/mL [2]: 82%
- inhibition at 25 µg/mL [3]: 86%

Structure (SMILES): CCn1cc(C(=O)O)c(=O)c2cc(F)c(N3CCNCC3)cc21 [NORFLOXACIN]
- inhibition at 25 µg/mL [1]: 86%
- inhibition at 25 µg/mL [2]: 89%
- inhibition at 25 µg/mL [3]: 85%

- IC50 [5]: 20.8 µg/mL (≈ 29.2 µM)
Structure (SMILES): N#Cc1c(-c2ccc(-c3ccccc3)cc2)nc(SCc2ccc(CSc3nc(-c4ccc(-c5ccccc5)cc4)c(C#N)c(=O)[nH]3)cc2)[nH]c1=O
- inhibition at 25 µg/mL [1]: 87%
- inhibition at 25 µg/mL [2]: 85%
- inhibition at 25 µg/mL [3]: 62%

Structure (SMILES): N#Cc1c(-c2ccc(Cl)cc2)nc(SCc2ccc(-c3nn4c(-c5ccccc5)nnc4s3)cc2)[nH]c1=O
- inhibition at 25 µg/mL [1]: 49%
- inhibition at 25 µg/mL [2]: 62%
- inhibition at 25 µg/mL [3]: 51%

Structure (SMILES): N#Cc1c(-c2ccc(-c3ccccc3)cc2)nc(SCc2ccc(-c3nn4c(-c5ccccc5Cl)nnc4s3)cc2)[nH]c1=O
- inhibition at 25 µg/mL [1]: 83%
- inhibition at 25 µg/mL [2]: 81%
- inhibition at 25 µg/mL [3]: 88%
